pEC50, pKi: −log10 of the molar value.
Legend:
Histamine H4 receptor [1] = target: T1, Histamine H4 receptor (Homo sapiens, UniProt Q9H3N8); test: Displacement of [3H]histamine from human histamine H4 receptor
Histamine H4 receptor [2] = target: T1, Histamine H4 receptor; test: Agonist activity at human histamine H4 receptor expressed in human SK-N-MC cells assessed as effect on forskolin-induced cAMP accumulation after 6 hrs; assay type: functional, cell-based
Summary of the method: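 SK-N-MC cells with CRE-driven β-galactosidase reporter. Compound added to medium for 10 min at room temperature, then forskolin (5 µM final), 6 h at 37 °C. Chlorophenol red β-D-galactopyranoside substrate read at A570. α set against histamine (full agonist) = 1.0.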

Histamine H4 receptor [3] = target: T1, Histamine H4 receptor; test: Antagonist activity at human histamine H4 receptor expressed in human SK-N-MC cells assessed as inhibition of forskolin-stimulated cAMP accumulation after 6 hrs; assay type: functional, cell-based; conditions: read-out: pA2 (converted)
Summary of the method: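 pA2 format on SK-N-MC cells carrying a CRE-controlled β-galactosidase reporter. Cells were preincubated with compound for 10 min, then with histamine agonist for 10 min, then forskolin was added, followed by 6 h at 37 °C. Lysis used phosphate/Mg/Mn buffer at pH 8 with Triton X-100 and β-mercaptoethanol. Chlorophenol red β-D-galactopyranoside turnover was read at 570 nm.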

Histamine H4 receptor [4] = target: T1, Histamine H4 receptor; test: Agonist activity at human histamine H4 receptor expressed in human SK-N-MC cells assessed as effect on forskolin-induced cAMP accumulation after 6 hrs relative to histamine; assay type: functional, cell-based
Summary of the method: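 SK-N-MC cells expressing human H4 receptor with a cAMP-responsive-element β-galactosidase reporter. Compound incubated 10 min at room temperature, then forskolin (5 µM final), then 6 h at 37 °C. Cells frozen overnight at -40 °C, lysed in phosphate buffer pH 8, chlorophenolred β-D-galactopyranoside substrate added, absorbance read at 570 nm. α calculated relative to histamine (full agonist) set as 1.0.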

| Structure (SMILES) | pKi (Histamine H4 receptor [1]) | pEC50 (Histamine H4 receptor [2]) | Kb (Histamine H4 receptor [3]) | Alpha max (Histamine H4 receptor [4]) |
| --- | --- | --- | --- | --- |
| CC(C)Nc1cc(N2CCN(C)CC2)cc(N)n1 | 7.55 | 6.27 |  | 0.6 |
| CN1CCN(c2cc(NC3CCCC3)nc(N)n2)CC1 | 9.00 | 7.00 |  | 0.46 |
| CC(C)Nc1nc(N)cc(N2CCN(C)CC2)n1 | 6.79 |  |  |  |
| CN[C@@H]1CCN(c2cc(NC(C)C)nc(N)n2)C1 | 8.52 | < 5.00 | 10 nM |  |
| CN[C@@H]1CCN(c2cc(N)nc(N(C)C(C)C)c2)C1 | 7.54 |  |  |  |
| CC(C)CNc1cc(N2CCN(C)CC2)cc(N)n1 | 8.70 | 7.30 |  | 0.51 |
| CN1CCN(c2cc(N)nc(NCC(C)(C)C)c2)CC1 | 9.52 |  |  |  |
| CN[C@@H]1CCN(c2cc(N)nc(NCc3ccccc3)c2)C1 | 7.30 |  |  |  |
| CN1CCN(c2cc(N)nc(NC3CCCC3)n2)CC1 | 8.00 | 7.80 |  | 0.63 |
| CC(C)CNc1cc(N2CCN(C)CC2)nc(N)n1 | 8.70 | < 5.00 | 1.26 nM |  |
| CN[C@@H]1CCN(c2cc(N)nc(NCc3ccccc3)n2)C1 | 7.16 |  |  |  |
| CN[C@@H]1CCN(c2cc(N)nc(NCC(C)C)n2)C1 | 9.00 | < 5.00 | 1.58 nM |  |
| CN1CCN(c2cc(NCCO)nc(N)n2)CC1 | 7.60 |  |  |  |
| Nc1nc(N2CCCC2)cc(N2CC3CCCNC3C2)n1 (racemic) | 7.40 |  |  |  |
| CC(C)N(C)c1cc(N2CCN(C)CC2)nc(N)n1 | 7.62 | < 5.00 |  |  |
| CC(C)CNc1nc(N)cc(N2CCN(C)CC2)n1 | 7.82 | 7.07 |  | 0.71 |
| CN[C@@H]1CCN(c2cc(N)nc(NC3CCCC3)c2)C1 | 9.05 | < 5.00 |  |  |
| Nc1nc(N2CCCC2)cc(N2CC[C@@H](N)C2)n1 | 7.19 |  |  |  |
| Nc1nc(N2CCCC2)cc(N2CCNCC2)n1 | 8.10 | < 5.00 |  |  |
| CN[C@@H]1CCN(c2cc(N)nc(NC(C)C)c2)C1 | 8.52 | < 5.00 | 1.58 nM |  |
| CC(C)Nc1cc(N2CCN(C)CC2)nc(N)n1 | 8.52 | 7.92 |  | 0.57 |
| CC(C)N(C)c1nc(N)cc(N2CCN(C)CC2)n1 | 6.07 |  |  |  |
| CN1CCN(c2cc(N)nc(N3CCCC3)n2)CC1 | 6.88 |  |  |  |
| CN[C@@H]1CCN(c2cc(N)nc(N3CCCC3)c2)C1 | 7.11 | < 5.00 | 15.8 nM |  |
| CC(C)N(C)c1cc(N2CCN(C)CC2)cc(N)n1 | 6.72 |  |  |  |
| CN[C@@H]1CCN(c2cc(N(C)C(C)C)nc(N)n2)C1 | 7.29 |  |  |  |
| CN[C@@H]1CCN(c2cc(N)nc(NC3CCCC3)n2)C1 | 8.22 | < 5.00 | 12.6 nM |  |

Second part, led by results:

| pKi (Histamine H4 receptor [1]) | pEC50 (Histamine H4 receptor [2]) | Kb (Histamine H4 receptor [3]) | Structure (SMILES) | Alpha max (Histamine H4 receptor [4]) |
| --- | --- | --- | --- | --- |
| 8.22 | < 5.00 | 2 nM | CN1CCN(c2cc(N3CCCC3)nc(N)n2)CC1 |  |
| 7.00 | < 5.00 | 20 nM | CN1CCN(c2cc(N)nc(N3CCCC3)c2)CC1 |  |
| 6.85 |  |  | CN[C@@H]1CCN(c2cc(N)nc(N(C)C(C)C)n2)C1 |  |
| 6.59 |  |  | CN[C@@H]1CCN(c2cc(N)nc(NCCO)n2)C1 |  |
| 5.97 |  |  | CN1CCN(c2cc(N)nc(NCc3ccccc3)n2)CC1 |  |
| 7.08 |  |  | CN[C@H]1CCN(c2cc(N3CCCC3)nc(N)n2)C1 |  |
| 6.90 |  |  | CN[C@@H]1CCN(c2cc(N)nc(N3CCCC3)n2)C1 |  |
| 5.94 |  |  | CN1CCN(c2cc(N)nc(NCCO)n2)CC1 |  |
| 8.05 | < 5.00 | 0.398 nM | CN[C@@H]1CCN(c2cc(NC3CCCC3)nc(N)n2)C1 |  |
| 7.44 | < 5.00 | 7.94 nM | CN[C@@H]1CCN(c2cc(N3CCCC3)nc(N)n2)C1 |  |
| 9.70 | < 5.00 | 1.58 nM | CN[C@@H]1CCN(c2cc(N)nc(NCC(C)C)c2)C1 |  |
| 10.40 |  |  | CN[C@@H]1CCN(c2cc(N)nc(NCC(C)(C)C)c2)C1 |  |
| 6.83 |  |  | CN1CCN(c2cc(N)nc(NCc3ccccc3)c2)CC1 |  |
| 8.22 | < 5.00 | 12.6 nM | CN[C@@H]1CCN(c2cc(N)nc(NC(C)C)n2)C1 |  |
| 7.70 |  |  | CN1CCN(c2cc(NCc3ccccc3)nc(N)n2)CC1 |  |
| 7.24 |  |  | CN[C@@H]1CCN(c2cc(NCc3ccccc3)nc(N)n2)C1 |  |
| 8.52 | 7.96 |  | CN1CCN(c2cc(N)nc(NC3CCCC3)c2)CC1 | 0.73 |
| 7.36 |  |  | CN[C@@H]1CCN(c2cc(NCCO)nc(N)n2)C1 |  |

Reference: ChEMBL document CHEMBL1770114, “Triamino pyrimidines and pyridines as histamine H(4) receptor modulators” (Bioorg Med Chem Lett, 2011)
